Measured values pooled from the literature.
Compare with care: the assays were run in different laboratories.
Target: Platelet-derived growth factor receptor alpha (PDGFRA, Homo sapiens, UniProt P16234)

`C[C@@H]1CCN(c2nccc(-c3cnn4ncccc34)n2)C1` gave a remaining binding of 81% (binding; 1 µM).
`COCCOc1nc(-c2ccc(Cl)nc2)nc2c1CN(C(=O)c1ncn3ccccc13)CC2` gave a remaining binding of 100% (cell-free assay; competition with immobilised ligand; 0.1 µM).
For `COc1ncc2cc3ccccc3nc2c1C#N`, the remaining binding was 83% (cell-free assay; competition with immobilised ligand; 5 µM).
`C[C@@H]1CN(c2ccc3ncc(-c4ccc5[nH]nc(C6CC6)c5c4)n3n2)C[C@H](C)O1` has a remaining binding of 81% (binding; competition with immobilised ligand; 50 nM).
`CN(C)c1nccc(-c2cnc3ncccn23)n1` has a remaining binding of 78% (binding; 1 µM).
`COc1ccc2c(O[C@@H]3C[C@H]4C(=O)N[C@]5(C(=O)O)CC5/C=C\CCCCC[C@H](NC(=O)OC5CCCC5)C(=O)N4C3)cc(-c3csc(NC(=O)C(C)C)n3)nc2c1C` (some centres unmarked) gave a remaining binding of 84% (cell-free assay; competition with immobilised ligand; 1 µM).
`CN(c1nccc(-c2cnn3ncccc23)n1)C1CC1` gave a remaining binding of 100% (binding; 1 µM).
The remaining binding of `CNC(=O)[C@@H]1CC[C@@H](n2c(-c3ccc4cnccc4c3)nc3ccc(C(=O)NCc4cccc(C(N)=O)c4)cc32)C1` is reported as 100% (binding; competition with immobilised ligand; 1 µM).
`CN(CCCC(F)(F)F)c1nccc(-c2cnn3ncccc23)n1` has a remaining binding of 100% (binding; 1 µM).
With `FC(F)(F)Oc1cccc(-c2cnc3ccc(-c4ccncc4)nn23)c1` the remaining binding was 22% (cell-free assay; competition with immobilised ligand; 5 µM).
For `CC(C)(C)c1ccc(-c2nc(CBr)nn2-c2cccc(O)c2)cc1`, the remaining binding was 83% (cell-free assay; competition with immobilised ligand; 10 µM).
The remaining binding of `c1cncc(-c2cccc(Nc3nccc(NC4CCCCC4)n3)c2)c1` is reported as 11% (binding; competition with immobilised ligand; 10 µM).
For `N[C@@H]1CCN(c2nccc(-c3cnn4ncccc34)n2)C1`, the remaining binding was 100% (binding; 1 µM).
`O=C(c1ccc(Nc2ncc(Cl)c(-c3ccc(Cl)s3)n2)cc1)N1CCC(N2CCCC2)CC1` has a remaining binding of 3.4% (binding; competition with immobilised ligand; 1 µM).
`Cn1cc(Cl)c2c(Oc3c(F)cc(Nc4cc(Cl)nc(N)n4)cc3F)ccnc21` has a remaining binding of 98% (cell-free assay; competition with immobilised ligand; 0.1 µM).
`C=CC(=O)N1CCC(C(=O)NCC(=O)N2CCN(c3nc(-c4cnc(N)nc4C(F)F)nc(N4CCOCC4)n3)CC2)CC1` gave a remaining binding of 91% (binding; competition with immobilised ligand; 1 µM).
The remaining binding of `CCOCCn1cc(C(=O)Nc2ccc(-n3nc(-c4cccnc4)cc3C(F)(F)F)cn2)ccc1=O` is reported as 68% (cell-free assay; competition with immobilised ligand; 1 µM).
For `O=C(c1ccc(Nc2nccc(-c3cc4ccccc4s3)n2)cc1)N1CCC(N2CCCC2)CC1`, the remaining binding was 52% (binding; competition with immobilised ligand; 1 µM).
`CC(C)(O)c1cncc(-c2nc3ccc(F)cc3n2C2CC2)c1` gave a remaining binding of 100% (cell-free assay; competition with immobilised ligand; 1 µM).
`CCN1CCN(Cc2ccc(C(=O)Nc3ccc(C)c(Oc4ccc5c(c4)CC(=O)N5)c3)cc2C(F)(F)F)CC1` has a remaining binding of 100% (binding; competition with immobilised ligand; 1 µM).
For `C[C@H](c1cccc(C#N)c1)n1cc(Cl)cc(C(N)=O)c1=N`, the remaining binding was 94% (cell-free assay; competition with immobilised ligand; 1 µM).
`CC1CCCN1c1nccc(-c2cnn3ncccc23)n1` (centres unmarked) gave a remaining binding of 94% (binding; 1 µM).
With `COc1cc(-c2cn(C3CCc4ccccc4N(CC(F)(F)F)C3=O)nn2)ccc1-n1ccc(C)n1` (centres unmarked) the remaining binding was 88% (cell-free assay; competition with immobilised ligand; 1 µM).
For `O=C(NCC1CCOCC1)c1n[nH]cc1NC(=O)c1c(F)cccc1F`, the remaining binding was 84% (binding; competition with immobilised ligand; 1 µM).
`CS(=O)(=O)c1cc(C2(NC(=O)c3cncc4c3cnn4-c3ccc(F)cc3)CC2)ccn1` has a remaining binding of 90% (cell-free assay; competition with immobilised ligand; 1 µM).
`Cc1cnc(Nc2ccc(C(=O)N3CCC(N4CCCC4)CC3)cc2)nc1-c1cc2ccccc2s1` gave a remaining binding of 14% (binding; competition with immobilised ligand; 1 µM).
